Test results published in ChEMBL document CHEMBL5120973, “Discovery of Desmuramylpeptide NOD2 Agonists with Single-Digit Nanomolar Potency” (ACS Med Chem Lett, 2022).
The source made the active and inactive calls.

Columns and labels:
[1] = target: Nucleotide-binding oligomerization domain-containing protein 2 (Homo sapiens) (UniProt Q9HC29); test: Synergistic agonist activity at NOD2 in human PBMC assessed as induction of IL-6 production at 1 uM incubated for 18 hrs in presence of IFN-gamma; format: cell-based; conditions: filed as agonist
Outline: (§1)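 PBMCs (500,000/well) treated with agonist at 1 μM together with LPS (10 ng/mL) or IFN-γ (200 U/mL); vehicle 0.1% DMSO. Supernatants taken after 18 h at 37 °C, 5% CO2, stored at -80 °C, then assayed for cytokines by cytometric bead array on a flow cytometer.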

[2] = target: Nucleotide-binding oligomerization domain-containing protein 2 (Homo sapiens) (UniProt Q9HC29); test: Synergistic agonist activity at NOD2 in human PBMC assessed as induction of IL-1beta production at 1 uM incubated for 18 hrs in presence of LPS; format: cell-based; conditions: filed as agonist; outline: as §1
[3] = target: Nucleotide-binding oligomerization domain-containing protein 2 (Homo sapiens) (UniProt Q9HC29); test: Agonist activity at NOD2 in human PBMC assessed as induction of TNFalpha production at 1 uM incubated for 18 hrs; format: cell-based; conditions: filed as agonist
Outline: (§2)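 500,000 cells/well in 500 μL medium, treated 18 h at 37 °C, 5% CO2 against a 0.1% DMSO vehicle. Cell-free supernatants stored at -80 °C. Cytokines measured by cytometric bead array (human inflammatory cytokines) on a flow cytometer.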

[4] = target: Nucleotide-binding oligomerization domain-containing protein 2 (Homo sapiens) (UniProt Q9HC29); test: Synergistic agonist activity at NOD2 in human PBMC assessed as induction of TNF-alpha production at 1 uM incubated for 18 hrs in presence of LPS; format: cell-based; conditions: filed as agonist; outline: as §1
[5] = target: Nucleotide-binding oligomerization domain-containing protein 2 (Homo sapiens) (UniProt Q9HC29); test: Synergistic agonist activity at NOD2 in human PBMC assessed as induction of TNFalpha production at 1 uM incubated for 18 hrs in presence of IFN-gamma; format: cell-based; conditions: filed as agonist; outline: as §1
[6] = target: T1, Nucleotide-binding oligomerization domain-containing protein 2 (Mus musculus) (UniProt Q8K3Z0); test: Agonist activity at mouse NOD2 expressed in RAW -Blue NOD2 reporter cells by colorimetry based SEAP assay; conditions: filed as agonist
T1 sequence (whole entry): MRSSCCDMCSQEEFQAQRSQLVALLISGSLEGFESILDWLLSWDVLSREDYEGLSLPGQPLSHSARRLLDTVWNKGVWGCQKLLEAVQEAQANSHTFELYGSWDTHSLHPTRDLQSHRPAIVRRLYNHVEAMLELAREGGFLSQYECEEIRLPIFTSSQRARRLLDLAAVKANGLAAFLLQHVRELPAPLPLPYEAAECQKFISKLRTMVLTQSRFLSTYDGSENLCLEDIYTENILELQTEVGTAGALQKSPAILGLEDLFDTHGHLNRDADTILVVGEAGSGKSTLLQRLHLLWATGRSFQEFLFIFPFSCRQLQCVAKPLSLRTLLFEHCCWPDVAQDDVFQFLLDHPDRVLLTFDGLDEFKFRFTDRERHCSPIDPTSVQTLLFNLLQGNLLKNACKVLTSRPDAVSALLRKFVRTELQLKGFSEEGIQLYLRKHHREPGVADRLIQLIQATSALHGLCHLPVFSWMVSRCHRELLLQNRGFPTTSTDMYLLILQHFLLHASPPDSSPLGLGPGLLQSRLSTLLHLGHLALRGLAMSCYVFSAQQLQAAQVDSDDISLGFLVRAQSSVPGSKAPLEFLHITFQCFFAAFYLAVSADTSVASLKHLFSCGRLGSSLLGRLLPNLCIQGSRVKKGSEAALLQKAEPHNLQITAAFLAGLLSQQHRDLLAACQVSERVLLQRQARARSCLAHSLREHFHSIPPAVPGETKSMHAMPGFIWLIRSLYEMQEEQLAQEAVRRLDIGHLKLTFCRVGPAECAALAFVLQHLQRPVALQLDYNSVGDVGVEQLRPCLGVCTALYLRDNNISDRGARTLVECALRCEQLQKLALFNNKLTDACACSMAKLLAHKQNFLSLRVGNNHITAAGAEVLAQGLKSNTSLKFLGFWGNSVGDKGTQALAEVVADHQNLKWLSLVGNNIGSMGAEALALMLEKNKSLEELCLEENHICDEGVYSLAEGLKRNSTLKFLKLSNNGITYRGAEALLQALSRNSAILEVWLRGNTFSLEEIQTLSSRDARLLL

[7] = target: Nucleotide-binding oligomerization domain-containing protein 2 (Homo sapiens) (UniProt Q9HC29); test: Agonist activity at NOD2 in human PBMC assessed as induction of IL-8 production at 1 uM incubated for 18 hrs; format: cell-based; conditions: filed as agonist; outline: as §2
[8] = target: Nucleotide-binding oligomerization domain-containing protein 2 (Homo sapiens) (UniProt Q9HC29); test: Agonist activity at NOD2 in human PBMC assessed as induction of IL-6 production at 1 uM incubated for 18 hrs; format: cell-based; conditions: filed as agonist; outline: as §2
PBMC [9] = test: Synergistic potentiation of LPS-induced cytotoxicity of human PBMCs against human K562 cells assessed as increase in dead cells level at 1 uM incubated for 18 hrs before addition of K562 cells by CFSE/Sytox Blue staining based flow cytometry relative to control
[10] = target: Nucleotide-binding oligomerization domain-containing protein 2 (Homo sapiens) (UniProt Q9HC29); test: Agonist activity at NOD2 in human PBMC assessed as induction of IL-1beta production at 1 uM incubated for 18 hrs; format: cell-based; conditions: filed as agonist; outline: as §2
[11] = target: Nucleotide-binding oligomerization domain-containing protein 2 (Homo sapiens) (UniProt Q9HC29); test: Synergistic agonist activity at NOD2 in human PBMC assessed as induction of IL-6 production at 1 uM incubated for 18 hrs in presence of LPS; format: cell-based; conditions: filed as agonist; outline: as §1
[12] = target: Nucleotide-binding oligomerization domain-containing protein 2 (Homo sapiens) (UniProt Q9HC29); test: Synergistic agonist activity at NOD2 in human PBMC assessed as induction of IL-1beta production at 1 uM incubated for 18 hrs in presence of IFN-gamma; format: cell-based; conditions: filed as agonist; outline: as §1
PBMC [13] = test: Synergistic potentiation of IFN-gamma-induced cytotoxicity of human PBMCs against human K562 cells assessed as increase in dead cells level at 1 uM incubated for 18 hrs before addition of K562 cells by CFSE/Sytox Blue staining based flow cytometry relative to control

Measured: Activity

Chain of Nucleotide-binding oligomerization domain-containing protein 2 (Homo sapiens) (Q9HC29 whole entry, the tested form may be a part): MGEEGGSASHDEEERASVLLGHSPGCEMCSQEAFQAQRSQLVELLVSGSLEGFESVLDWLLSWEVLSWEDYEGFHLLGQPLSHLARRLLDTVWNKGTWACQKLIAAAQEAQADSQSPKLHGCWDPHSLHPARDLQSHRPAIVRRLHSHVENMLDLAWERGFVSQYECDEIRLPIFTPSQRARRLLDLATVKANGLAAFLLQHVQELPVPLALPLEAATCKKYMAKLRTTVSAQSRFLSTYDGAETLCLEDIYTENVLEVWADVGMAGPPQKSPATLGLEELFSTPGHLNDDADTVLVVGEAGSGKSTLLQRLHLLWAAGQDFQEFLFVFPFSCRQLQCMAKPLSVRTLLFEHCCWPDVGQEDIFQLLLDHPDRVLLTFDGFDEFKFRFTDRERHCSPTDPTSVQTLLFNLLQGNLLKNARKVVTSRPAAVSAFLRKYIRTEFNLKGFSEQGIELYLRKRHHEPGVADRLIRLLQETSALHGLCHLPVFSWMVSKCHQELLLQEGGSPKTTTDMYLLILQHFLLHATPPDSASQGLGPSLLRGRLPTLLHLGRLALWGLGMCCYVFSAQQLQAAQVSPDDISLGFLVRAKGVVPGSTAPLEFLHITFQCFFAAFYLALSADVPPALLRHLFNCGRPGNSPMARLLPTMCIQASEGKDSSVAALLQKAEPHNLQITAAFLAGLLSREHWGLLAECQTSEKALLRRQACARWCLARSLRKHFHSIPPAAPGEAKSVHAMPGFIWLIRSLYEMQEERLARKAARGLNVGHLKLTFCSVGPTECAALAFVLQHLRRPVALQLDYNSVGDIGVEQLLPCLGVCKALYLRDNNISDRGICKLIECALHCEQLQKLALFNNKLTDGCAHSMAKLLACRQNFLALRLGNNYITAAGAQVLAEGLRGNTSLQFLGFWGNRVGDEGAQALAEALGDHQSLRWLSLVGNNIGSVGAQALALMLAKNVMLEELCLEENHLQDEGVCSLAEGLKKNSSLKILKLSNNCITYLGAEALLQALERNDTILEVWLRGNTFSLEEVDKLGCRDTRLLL

CCOC(=O)CC[C@@H](NC(=O)[C@@H](NC(=O)CNC(=O)/C=C/c1ccc(OC(=O)CC23CC4CC(CC(C4)C2)C3)c(OC)c1)C(C)C)C(=O)OCC
active: [1] | [2] | [3] | [4] | [5] | [6] | [7] | [8] | PBMC [9] | [10] | [11] | [12] | PBMC [13]

COc1cc(/C=C/C(=O)NCC(=O)N[C@H](C(=O)N[C@H](CCC(=O)OC2CCCC2)C(=O)OC2CCCC2)C(C)C)ccc1O
active: PBMC [9] | PBMC [13]

CC(=O)N[C@@H]1[C@@H](O[C@H](C)C(=O)N[C@@H](C)C(=O)N[C@H](CCC(=O)O)C(N)=O)[C@@H](O)[C@@H](CO)O[C@H]1O
active: [3] | [7] | [8] | [10]
